ChEMBL document CHEMBL1132220 (J Med Chem, 1999)
One block for each compound: values may come before it. Bridge positions count the residues as written; N and C are the ends. Square brackets hold non-standard residues; d marks the D form. Peptide text beside a SMILES is read from it. dPhe(4-F) = N[C@H](Cc1ccc(F)cc1)C(=O)O; 2Nal = N[C@@H](Cc1ccc2ccccc2c1)C(=O)O; Bta = N[C@@H](Cc1csc2ccccc12)C(=O)O; 3Pal = N[C@@H](Cc1cccnc1)C(=O)O; Tle = CC(C)(C)[C@H](N)C(=O)O

Assays:
[1] = biological target: Somatostatin receptor type 3 (Homo sapiens, UniProt P32745); experiment: The compound was tested for binding affinity against human Somatostatin receptor type 3
Chain of Somatostatin receptor type 3 (P32745 whole entry): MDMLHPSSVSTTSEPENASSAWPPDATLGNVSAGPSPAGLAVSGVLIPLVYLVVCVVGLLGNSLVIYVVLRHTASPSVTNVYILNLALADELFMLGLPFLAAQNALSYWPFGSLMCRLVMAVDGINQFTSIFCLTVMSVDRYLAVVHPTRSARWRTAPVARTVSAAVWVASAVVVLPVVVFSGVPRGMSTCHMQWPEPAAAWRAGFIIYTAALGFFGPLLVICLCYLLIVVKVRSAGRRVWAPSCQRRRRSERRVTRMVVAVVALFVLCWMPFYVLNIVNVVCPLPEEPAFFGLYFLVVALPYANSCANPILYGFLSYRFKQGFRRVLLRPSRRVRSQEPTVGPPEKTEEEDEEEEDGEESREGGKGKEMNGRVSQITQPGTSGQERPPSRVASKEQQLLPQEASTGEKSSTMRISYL
Outline: (§1)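 CHO-K1 cells stably transfected (calcium phosphate) with cloned human sst3 or sst4. Membranes made in ice-cold 50 mM Tris-HCl, resuspended in 10 mM Tris-HCl, then incubated 30 min at 37 °C with 0.05 nM [125I]Tyr11-SRIF in HEPES pH 7.4 with BSA, MgCl2 and protease inhibitors. Filtered on GF/C; nonspecific binding with 1.0 µM SRIF. Mean ± SEM, or one experiment.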

[2] = biological target: Somatostatin receptor type 4 (Homo sapiens, UniProt P31391); experiment: The compound was tested for binding affinity against human Somatostatin receptor type 4; outline: as §1
Chain of Somatostatin receptor type 4 (P31391 whole entry): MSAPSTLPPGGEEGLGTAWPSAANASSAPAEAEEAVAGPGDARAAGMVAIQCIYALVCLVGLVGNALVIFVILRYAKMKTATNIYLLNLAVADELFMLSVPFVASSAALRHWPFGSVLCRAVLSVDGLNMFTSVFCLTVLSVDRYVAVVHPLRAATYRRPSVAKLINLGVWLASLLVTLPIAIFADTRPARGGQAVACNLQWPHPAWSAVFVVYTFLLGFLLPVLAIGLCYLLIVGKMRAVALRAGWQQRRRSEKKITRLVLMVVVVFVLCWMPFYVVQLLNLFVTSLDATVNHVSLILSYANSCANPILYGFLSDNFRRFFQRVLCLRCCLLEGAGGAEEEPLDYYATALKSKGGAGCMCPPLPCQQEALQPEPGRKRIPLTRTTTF

[3] = biological target: Somatostatin receptor type 1 (Homo sapiens, UniProt P30872); experiment: The compound was tested for binding affinity against human Somatostatin receptor type 1
Chain of Somatostatin receptor type 1 (P30872 whole entry): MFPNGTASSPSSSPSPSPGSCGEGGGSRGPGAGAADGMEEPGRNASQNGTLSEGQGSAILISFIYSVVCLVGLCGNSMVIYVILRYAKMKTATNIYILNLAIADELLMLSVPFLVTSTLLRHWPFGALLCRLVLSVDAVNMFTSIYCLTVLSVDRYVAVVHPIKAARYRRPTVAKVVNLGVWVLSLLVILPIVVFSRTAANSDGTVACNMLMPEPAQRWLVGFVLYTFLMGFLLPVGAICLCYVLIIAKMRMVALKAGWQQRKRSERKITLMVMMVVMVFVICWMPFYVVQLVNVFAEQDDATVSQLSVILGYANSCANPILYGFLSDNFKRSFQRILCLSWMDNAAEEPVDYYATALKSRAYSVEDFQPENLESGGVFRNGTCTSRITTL
Outline: (§2)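 Membranes from CHO-K1 cells transfected with the cloned human receptor. Terminated by filtration on PEI-soaked GF/C filters. Nonspecific binding defined with 1.0 μM SRIF. Mean ± SEM; single values are from one experiment.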

[4] = biological target: Somatostatin receptor type 2 (Homo sapiens, UniProt P30874); experiment: The compound was tested for binding affinity against human Somatostatin receptor type 2
Chain of Somatostatin receptor type 2 (P30874 whole entry): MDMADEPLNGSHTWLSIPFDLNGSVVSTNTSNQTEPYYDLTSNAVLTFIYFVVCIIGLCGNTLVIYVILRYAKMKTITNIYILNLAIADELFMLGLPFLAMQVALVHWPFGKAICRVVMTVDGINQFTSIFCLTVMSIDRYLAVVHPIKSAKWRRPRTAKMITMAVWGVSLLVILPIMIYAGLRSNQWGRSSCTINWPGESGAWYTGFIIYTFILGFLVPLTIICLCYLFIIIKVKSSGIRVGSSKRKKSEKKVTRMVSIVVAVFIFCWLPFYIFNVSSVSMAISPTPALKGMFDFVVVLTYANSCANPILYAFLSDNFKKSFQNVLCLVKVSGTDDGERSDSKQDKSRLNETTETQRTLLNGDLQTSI
Outline: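 Membranes from CHO-K1 cells transfected with the cloned human sst2. Incubated 30 min at 37 °C with 0.05 nM [125I]MK-678 in HEPES pH 7.4 with BSA, MgCl2, Trasylol, bacitracin and PMSF. Filtration on PEI-soaked GF/C filters. Nonspecific binding defined with 1.0 μM SRIF. Mean ± SEM; single values are from one experiment.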

[5] = biological target: Somatostatin receptor type 5 (Homo sapiens, UniProt P35346); experiment: The compound was tested for binding affinity against human Somatostatin receptor type 5; outline: as §2
Chain of Somatostatin receptor type 5 (P35346 whole entry): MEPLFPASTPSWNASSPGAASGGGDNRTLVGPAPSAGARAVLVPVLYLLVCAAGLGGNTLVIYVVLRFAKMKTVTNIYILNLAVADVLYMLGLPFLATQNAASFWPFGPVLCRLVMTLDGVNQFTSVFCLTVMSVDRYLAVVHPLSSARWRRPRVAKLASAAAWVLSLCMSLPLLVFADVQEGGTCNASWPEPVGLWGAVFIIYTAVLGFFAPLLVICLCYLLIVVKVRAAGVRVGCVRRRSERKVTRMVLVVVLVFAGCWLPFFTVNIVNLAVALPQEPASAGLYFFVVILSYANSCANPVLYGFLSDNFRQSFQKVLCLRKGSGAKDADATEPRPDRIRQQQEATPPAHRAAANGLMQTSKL

Structure (SMILES): CC(C)(C)[C@@H]1NC(=O)[C@H](CCCCN)NC(=O)[C@@H](Cc2c[nH]c3ccccc23)NC(=O)[C@H](Cc2cccnc2)NC(=O)[C@H](NC(=O)[C@@H](N)Cc2ccc(Cl)cc2)CSSC[C@@H](C(=O)N[C@@H](Cc2ccc(Cl)cc2)C(N)=O)NC1=O
- Ki [1]: 58 nM
- Ki [2]: 1640 nM
- Ki [3]: > 1000 nM
- Ki [4]: 19 nM

Structure (SMILES): CC(C)[C@H]1NC(=O)[C@H](CCCCN)NC(=O)[C@@H](Cc2c[nH]c3ccccc23)NC(=O)[C@H](Cc2c[nH]cn2)NC(=O)C(NC(=O)[C@@H](N)Cc2ccccc2F)CSSCC(C(=O)N[C@@H](Cc2ccccc2F)C(N)=O)NC1=O (stereo in doubt)
- Ki [1]: 382 nM
- Ki [2]: > 1000 nM
- Ki [3]: 37 nM
- Ki [4]: 176 nM
- Ki [5]: 972 nM

Structure (SMILES): CC(C)[C@@H]1NC(=O)[C@H](CCCCN)NC(=O)[C@@H](Cc2c[nH]c3ccccc23)NC(=O)[C@H](Cc2cccnc2)NC(=O)[C@H](NC(=O)[C@@H](N)Cc2ccc(Cl)cc2)CSSC[C@@H](C(=O)N[C@@H](Cc2ccc(Cl)cc2)C(N)=O)NC1=O
- Ki [1]: 51 nM
- Ki [2]: 301 nM
- Ki [3]: > 1000 nM
- Ki [4]: 32 nM
- Ki [5]: 139 nM

Structure (SMILES): CC(C)[C@@H]1NC(=O)[C@H](CCCCN)NC(=O)[C@@H](Cc2c[nH]c3ccccc23)NC(=O)[C@H](Cc2ccc(O)cc2)NC(=O)[C@H](NC(=O)[C@@H]2Cc3ccccc3CN2)CSSC[C@@H](C(=O)N2Cc3ccccc3C[C@H]2C(N)=O)NC1=O
- Ki [1]: 802 nM
- Ki [2]: > 1000 nM
- Ki [3]: 1030 nM
- Ki [4]: 345 nM
- Ki [5]: > 1000 nM

Structure (SMILES): CC(C)(C)[C@@H]1NC(=O)[C@H](CCCCN)NC(=O)[C@@H](Cc2c[nH]c3ccccc23)NC(=O)[C@H](Cc2cccnc2)NC(=O)[C@H](NC(=O)[C@H](N)Cc2ccc(F)cc2)CSSC[C@@H](C(=O)N[C@@H](Cc2ccc3ccccc3c2)C(N)=O)NC1=O (H-[dPhe(4-F)][dC][3Pal][dW]K[Tle]C[2Nal]-NH2; disulfide 2-7)
- Ki [1]: 555 nM
- Ki [2]: 888 nM
- Ki [3]: > 1000 nM
- Ki [4]: 132 nM
- Ki [5]: 260 nM

Structure (SMILES): CC[C@H](C)[C@@H]1NC(=O)[C@H](CCCCN)NC(=O)[C@@H](Cc2c[nH]c3ccccc23)NC(=O)[C@H](Cc2ccc(O)cc2)NC(=O)[C@H](NC(=O)[C@@H](N)Cc2ccc(-c3ccccc3)cc2)CSSC[C@@H](C(=O)N[C@@H](Cc2ccc(-c3ccccc3)cc2)C(N)=O)NC1=O
- Ki [1]: 1350 nM
- Ki [2]: > 1000 nM
- Ki [3]: > 1000 nM
- Ki [4]: 2230 nM
- Ki [5]: 689 nM

Structure (SMILES): CC(C)[C@@H]1NC(=O)[C@H](CCCCN)NC(=O)[C@@H](Cc2c[nH]c3ccccc23)NC(=O)[C@H](Cc2cccnc2)NC(=O)[C@H](NC(=O)[C@@H](N)Cc2cccc(F)c2)CSSC[C@@H](C(=O)N[C@@H](Cc2cccc(F)c2)C(N)=O)NC1=O
- Ki [1]: 495 nM
- Ki [2]: > 1000 nM
- Ki [3]: 82 nM
- Ki [4]: 117 nM
- Ki [5]: 748 nM

Further lines, results first:

- Ki [1]: 210 nM
- Ki [2]: > 1000 nM
- Ki [3]: > 1000 nM
- Ki [4]: 84 nM
- Ki [5]: 2250 nM
Structure (SMILES): CC(C)(C)[C@@H]1NC(=O)[C@H](CCCCN)NC(=O)[C@@H](Cc2c[nH]c3ccccc23)NC(=O)[C@H](Cc2cccnc2)NC(=O)[C@H](NC(=O)[C@@H](N)Cc2c[nH]c3ccccc23)CSSC[C@@H](C(=O)N[C@@H](Cc2ccc3ccccc3c2)C(N)=O)NC1=O (H-W[dC][3Pal][dW]K[Tle]C[2Nal]-NH2; disulfide 2-7)

- Ki [1]: 290 nM
- Ki [2]: > 1000 nM
- Ki [3]: 443 nM
- Ki [4]: 51 nM
Structure (SMILES): C[C@@H](O)[C@@H]1NC(=O)[C@H](CCCCN)NC(=O)[C@@H](Cc2c[nH]c3ccccc23)NC(=O)[C@H](Cc2ccccc2)NC(=O)[C@H](NC(=O)[C@@H](N)Cc2ccc(Cl)cc2)CSSC[C@@H](C(=O)N[C@@H](Cc2ccc3ccccc3c2)C(N)=O)NC1=O

- Ki [1]: 709 nM
- Ki [2]: > 1000 nM
- Ki [3]: > 1000 nM
- Ki [4]: 418 nM
- Ki [5]: 1400 nM
Structure (SMILES): CC(C)[C@@H]1NC(=O)[C@H](CCCCN)NC(=O)[C@@H](Cc2c[nH]c3ccccc23)NC(=O)[C@H](Cc2csc3ccccc23)NC(=O)[C@H](NC(=O)[C@@H](N)Cc2ccc3ccccc3c2)CSSC[C@@H](C(=O)N[C@@H](Cc2ccc3ccccc3c2)C(N)=O)NC1=O (H-[2Nal][dC][Bta][dW]KVC[2Nal]-NH2; disulfide 2-7)

- Ki [1]: 171 nM
- Ki [2]: > 1000 nM
- Ki [3]: 348 nM
- Ki [4]: 81 nM
- Ki [5]: 524 nM
Structure (SMILES): CC(C)[C@@H]1NC(=O)[C@H](CCCCN)NC(=O)[C@@H](Cc2c[nH]c3ccccc23)NC(=O)[C@H](Cc2cccnc2)NC(=O)[C@H](NC(=O)[C@@H](N)Cc2ccc3ccccc3c2)CSSC[C@@H](C(=O)N[C@@H](Cc2ccc3ccccc3c2)C(N)=O)NC1=O
